The values below come from ChEMBL document CHEMBL1155522, “Molecular docking studies of phlorotannins from Eisenia bicyclis with BACE1 inhibitory activity” (Bioorg Med Chem Lett, 2010).

In test [1] the target is T1, Beta-secretase 1 (Homo sapiens, UniProt P56817). Briefly: Inhibition of human recombinant BACE1 after 60 mins by FRET assay. Summed up: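 Test samples dissolved in 10% DMSO; the 50% inhibitory concentration is reported as mean ± S.E.M. of triplicate determinations.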
Test [2] concerns the target T1, Beta-secretase 1. The test can be described thus: Noncompetitive inhibition of human recombinant BACE1 after 60 mins by Dixon plot analysis. Summed up:
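Inhibitor dissolved in 10% DMSO and tested at two concentrations. A Dixon plot of reciprocal enzyme velocity (1/V) against inhibitor concentration was used to assign the inhibition type and to derive the Ki of the enzyme–inhibitor complex.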

For orientation: IC50 means the concentration needed to halve the response being measured. By Ki is commonly meant a measure of affinity in units of concentration, obtained from inhibition or displacement.

T1 sequence (P56817 whole entry): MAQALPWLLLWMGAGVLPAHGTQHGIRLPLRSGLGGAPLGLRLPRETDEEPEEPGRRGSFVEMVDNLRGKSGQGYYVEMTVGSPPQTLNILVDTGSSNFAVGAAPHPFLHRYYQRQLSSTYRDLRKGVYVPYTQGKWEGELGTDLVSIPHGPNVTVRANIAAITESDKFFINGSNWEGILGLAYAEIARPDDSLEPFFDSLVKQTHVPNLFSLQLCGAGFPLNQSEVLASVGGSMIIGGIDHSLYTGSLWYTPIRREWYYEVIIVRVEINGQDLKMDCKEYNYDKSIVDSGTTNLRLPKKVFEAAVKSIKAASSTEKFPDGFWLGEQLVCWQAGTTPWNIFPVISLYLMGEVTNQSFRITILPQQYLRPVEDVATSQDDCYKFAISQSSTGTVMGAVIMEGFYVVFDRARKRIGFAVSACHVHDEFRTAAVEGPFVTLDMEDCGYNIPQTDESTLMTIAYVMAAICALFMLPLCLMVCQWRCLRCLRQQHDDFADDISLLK

For `Oc1cc(O)cc(Oc2c(O)cc(O)c3c2Oc2c(O)cc(Oc4c(O)cc(O)cc4O)cc2O3)c1`, in test [1], the Activity result is “Dose-dependent effect” and the IC50 came to 8.59 µM. Further, the Ki in test [2] stood at 7.2 µM.

Take `O=c1c(O)c(-c2ccc(O)c(O)c2)oc2cc(O)cc(O)c12`: the Activity result in test [1] was “Dose-dependent effect”.

As to `Oc1cc(O)cc(Oc2c(O)cc(O)c3c2Oc2c(O)cc(Oc4c(O)cc(Oc5c(O)cc(O)c6c5Oc5c(O)cc(O)cc5O6)cc4O)cc2O3)c1` [DIECKOL], in test [1], the Activity result was “Dose-dependent effect” and the IC50 is 2.21 µM. Also, the Ki in test [2] came to 1.5 µM.

Turning to `Oc1cc(O)c2oc3cc(O)c4oc5cc(O)cc(O)c5oc4c3oc2c1` [DIOXINODEHYDROECKOL], in test [1], the Activity entry is “Dose-dependent effect” and the IC50 amounted to 5.35 µM. In addition, in test [2], the Ki amounted to 8 µM.

For `Oc1cc(O)cc(Oc2c(O)cc(O)c3c2Oc2c(O)cc(O)cc2O3)c1` [ECKOL], in test [1], the Activity entry is “Dose-dependent effect” and the half-maximal inhibitory concentration (IC50) is 12.2 µM. The Ki in test [2] stood at 13.9 µM.

On to `Oc1cc(O)cc(Oc2c(O)cc(O)c3c2Oc2c(O)cc4oc5c(Oc6cc(O)cc(O)c6)c(O)cc(O)c5c4c2O3)c1` [PHLOROFUCOFUROECKOL A], for which, in test [1], the Activity entry is “Dose-dependent effect” and the IC50 is 2.13 µM. Besides, the Ki in test [2] stood at 1.3 µM.

In the case of `Oc1cc(O)cc(O)c1` [PHLOROGLUCINOL], in test [1], the Activity result was “Dose-dependent effect” and the IC50 amounted to 36.5 µM.

On to `Oc1cc(O)cc(Oc2c(O)cc(O)cc2Oc2c(O)cc(O)cc2O)c1` [TRIPHLOROETHOL A], for which, in test [1], the Activity entry is “Dose-dependent effect” and the half-maximal inhibitory concentration (IC50) stood at 11.7 µM. Moreover, in test [2], the Ki was found to be 12.1 µM.
